Measured values: ChEMBL document CHEMBL2384937, “Design, synthesis and biological evaluation of novel pyrimidine, 3-cyanopyridine and m-amino-N-phenylbenzamide based monocyclic EGFR tyrosine kinase inhibitors” (Bioorg Med Chem, 2013)

Assays:
A549 = assay: Cytotoxicity against human A549 cells after 2 days by sulforhodamine B assay; format: functional, cell-based; details: A549, 48 h
Outline: (§1)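 Cells plated at 5 × 10⁴/mL in RPMI-1640 with 5% fetal bovine serum; next day dosed at 0.5, 5, 50, 500 and 5000 ng/mL and cultured 2 days. Survival read by sulforhodamine B staining; IC50 taken from growth curves. Standard deviations below 30%.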

[1] = biological target: Epidermal growth factor receptor (Homo sapiens, UniProt P00533); assay: Inhibition of recombinant EGFR (unknown origin) after 10 mins by DELFIA/time-resolved fluorometry
Epidermal growth factor receptor, sequence (P00533 whole entry): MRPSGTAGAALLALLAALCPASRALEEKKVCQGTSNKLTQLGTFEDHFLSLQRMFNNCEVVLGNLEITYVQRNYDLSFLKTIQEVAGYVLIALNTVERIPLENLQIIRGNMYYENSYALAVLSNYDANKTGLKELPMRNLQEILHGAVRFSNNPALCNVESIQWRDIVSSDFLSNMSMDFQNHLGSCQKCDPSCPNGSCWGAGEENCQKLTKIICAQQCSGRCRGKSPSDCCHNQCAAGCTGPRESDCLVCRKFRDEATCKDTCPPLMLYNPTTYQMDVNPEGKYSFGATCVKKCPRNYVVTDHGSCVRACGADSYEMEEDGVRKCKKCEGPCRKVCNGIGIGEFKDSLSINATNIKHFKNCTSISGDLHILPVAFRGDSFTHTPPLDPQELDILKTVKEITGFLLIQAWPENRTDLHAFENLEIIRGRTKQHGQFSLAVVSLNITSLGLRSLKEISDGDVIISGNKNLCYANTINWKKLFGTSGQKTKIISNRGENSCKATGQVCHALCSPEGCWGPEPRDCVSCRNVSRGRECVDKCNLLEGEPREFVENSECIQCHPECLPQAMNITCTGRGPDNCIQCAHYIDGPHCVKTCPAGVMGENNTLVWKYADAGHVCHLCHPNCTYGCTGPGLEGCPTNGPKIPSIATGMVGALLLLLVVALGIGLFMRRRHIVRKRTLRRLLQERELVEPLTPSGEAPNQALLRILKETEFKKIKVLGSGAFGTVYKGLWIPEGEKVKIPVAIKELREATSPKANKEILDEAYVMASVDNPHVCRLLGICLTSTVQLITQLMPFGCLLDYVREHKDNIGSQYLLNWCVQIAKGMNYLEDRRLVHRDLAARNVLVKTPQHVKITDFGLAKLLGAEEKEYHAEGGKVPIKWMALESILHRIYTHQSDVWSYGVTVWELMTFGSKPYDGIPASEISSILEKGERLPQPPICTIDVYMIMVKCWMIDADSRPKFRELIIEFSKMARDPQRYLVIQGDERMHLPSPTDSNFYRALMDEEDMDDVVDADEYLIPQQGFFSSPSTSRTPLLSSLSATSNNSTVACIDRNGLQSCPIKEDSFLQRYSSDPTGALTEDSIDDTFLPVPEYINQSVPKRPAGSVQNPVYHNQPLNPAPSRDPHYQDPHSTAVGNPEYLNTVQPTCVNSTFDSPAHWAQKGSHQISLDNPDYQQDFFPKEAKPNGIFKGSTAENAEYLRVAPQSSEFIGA

HL-60 = assay: Cytotoxicity against human HL60 cells after 2 days by sulforhodamine B assay; format: functional, cell-based; details: HL-60, 48 h; outline: as §1
[2] = biological target: Receptor tyrosine-protein kinase erbB-2 (Homo sapiens, UniProt P04626); assay: Inhibition of recombinant ErbB-2 (unknown origin) after 10 mins by DELFIA/time-resolved fluorometry
Receptor tyrosine-protein kinase erbB-2, sequence (P04626 whole entry): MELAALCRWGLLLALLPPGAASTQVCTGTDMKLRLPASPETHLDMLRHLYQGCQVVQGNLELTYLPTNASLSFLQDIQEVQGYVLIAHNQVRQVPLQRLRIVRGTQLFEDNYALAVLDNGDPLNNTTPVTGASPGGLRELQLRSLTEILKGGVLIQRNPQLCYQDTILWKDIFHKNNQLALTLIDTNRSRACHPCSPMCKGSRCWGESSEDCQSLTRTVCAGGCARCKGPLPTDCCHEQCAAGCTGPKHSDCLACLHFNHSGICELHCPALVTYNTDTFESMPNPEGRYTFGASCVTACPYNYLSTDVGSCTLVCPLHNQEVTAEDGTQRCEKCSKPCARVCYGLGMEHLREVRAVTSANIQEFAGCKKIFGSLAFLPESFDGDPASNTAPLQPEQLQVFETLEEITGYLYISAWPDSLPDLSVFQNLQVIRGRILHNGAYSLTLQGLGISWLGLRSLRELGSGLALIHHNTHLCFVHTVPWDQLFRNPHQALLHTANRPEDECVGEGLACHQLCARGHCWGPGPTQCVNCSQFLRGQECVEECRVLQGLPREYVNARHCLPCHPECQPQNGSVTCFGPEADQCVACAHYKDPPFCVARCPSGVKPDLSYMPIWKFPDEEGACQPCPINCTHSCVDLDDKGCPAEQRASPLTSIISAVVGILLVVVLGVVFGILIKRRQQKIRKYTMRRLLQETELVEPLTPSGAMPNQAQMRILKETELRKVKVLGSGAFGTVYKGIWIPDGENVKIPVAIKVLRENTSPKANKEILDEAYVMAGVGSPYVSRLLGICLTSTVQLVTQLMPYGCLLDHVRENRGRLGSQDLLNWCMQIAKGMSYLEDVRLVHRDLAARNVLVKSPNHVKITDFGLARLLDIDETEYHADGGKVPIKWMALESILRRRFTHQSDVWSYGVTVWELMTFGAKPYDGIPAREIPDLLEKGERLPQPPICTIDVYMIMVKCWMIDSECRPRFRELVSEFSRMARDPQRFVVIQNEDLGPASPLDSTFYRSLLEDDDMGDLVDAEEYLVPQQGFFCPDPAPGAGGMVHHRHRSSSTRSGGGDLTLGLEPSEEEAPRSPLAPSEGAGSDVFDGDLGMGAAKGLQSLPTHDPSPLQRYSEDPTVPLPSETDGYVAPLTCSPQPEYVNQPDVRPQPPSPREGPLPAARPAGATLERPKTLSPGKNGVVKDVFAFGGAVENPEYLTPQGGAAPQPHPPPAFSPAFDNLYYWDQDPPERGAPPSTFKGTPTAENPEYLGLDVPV
Outline: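 Compound in DMSO, diluted in 25 mM HEPES pH 7.4, preincubated 10 min at room temperature with 12.5 ng recombinant ErbB-2. Reaction buffer with 20 mM HEPES, 2 mM MnCl₂, Na₃VO₄ and 1 mM DTT; 0.1 mM ATP–50 mM MgCl₂ added for 1 h. After washes, europium-labeled anti-phosphotyrosine antibody (400 ng) 1 h; enhancement solution, time-resolved fluorescence ex 340/em 615 nm. IC50 from percent-inhibition curves.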

CCOc1ccc(C(=O)Nc2ccc(OCc3ccccn3)c(Cl)c2)cc1NC(=O)c1ccc(CN2CCN(C)CC2)cc1 was tested, and the IC50 (A549) was 6 µM, the IC50 [1] was 3.5 µM and the IC50 (HL-60) was greater than 10 µM.

For Cc1ncc(C#N)c(Nc2ccc(OCc3ccccn3)c(Cl)c2)c1/C=C/c1ccc(CNCCS(C)(=O)=O)o1, the IC50 [2] was greater than 10 µM and the IC50 [1] was greater than 5 µM.

With CN1CCN(Cc2ccc(C(=O)Nc3ccc(-c4cncc(C#N)c4Nc4ccc(OCc5cccc(F)c5)c(Cl)c4)cc3)cc2)CC1 the IC50 (A549) was 6 µM, the IC50 [1] was 2.5 µM and the IC50 (HL-60) was 1.8 µM.

Compound CCOc1cc([N+](=O)[O-])c(C(=O)Nc2ccc(F)c(Cl)c2)cc1NC(=O)c1ccc(CN2CCN(C)CC2)cc1 has an IC50 (A549) of 6 µM, an IC50 [1] of 5 µM and an IC50 (HL-60) of 5.5 µM.

CC(=O)c1ccc(Nc2c(C#N)cncc2-c2ccc(NC(=O)c3ccc(CN4CCN(C)CC4)cc3)cc2)cc1 gave an IC50 (A549) greater than 10 µM, an IC50 [1] greater than 5 µM and an IC50 (HL-60) of 5 µM.

In the case of CN(C)C/C=C/C(=O)Nc1ccc(-c2cncc(C#N)c2Nc2ccc(OCc3ccccn3)c(Cl)c2)cc1, the IC50 (A549) is reported as greater than 10 µM, the IC50 [1] is reported as greater than 5 µM and the IC50 (HL-60) is reported as greater than 10 µM.

For CCOc1cc(N)c(C(=O)Nc2ccc(F)c(Cl)c2)cc1NC(=O)/C=C/CN(C)C, the IC50 (A549) was greater than 10 µM, the IC50 [1] was 4.5 µM and the IC50 (HL-60) was greater than 10 µM.

With CCOc1cc([N+](=O)[O-])c(C(=O)Nc2ccc(OCc3cccc(F)c3)c(Cl)c2)cc1NC(=O)/C=C/CN(C)C the IC50 (A549) was 3.5 µM, the IC50 [1] was 2 µM and the IC50 (HL-60) was 4 µM.

With CCOc1cc(N)c(C(=O)Nc2ccc(OCc3ccccn3)c(Cl)c2)cc1NC(=O)/C=C/CN(C)C the IC50 (A549) was greater than 10 µM, the IC50 [1] was 0.8 µM and the IC50 (HL-60) was greater than 10 µM.

Work on Cc1ccc(NC(=O)c2ccc(CN3CCN(C)CC3)cc2)cc1C(=O)Nc1ccc(OCc2cccc(F)c2)c(Cl)c1 yielded an IC50 (A549) of 5.5 µM, an IC50 [1] of 0.6 µM and an IC50 (HL-60) of 6 µM.

Work on CCOc1cc([N+](=O)[O-])c(C(=O)Nc2ccc(OCc3ccccn3)c(Cl)c2)cc1NC(=O)/C=C/CN(C)C yielded an IC50 (A549) of 2.5 µM, an IC50 [1] of 0.85 µM and an IC50 (HL-60) of 4 µM.

Work on CCOc1ccc(C(=O)Nc2nccc(-c3cccnc3)n2)cc1NC(=O)c1ccc(CN2CCN(C)CC2)cc1 yielded an IC50 (A549) greater than 10 µM and an IC50 (HL-60) greater than 10 µM.

For Cc1ncnc(Nc2ccc(OCc3cccc(F)c3)c(Cl)c2)c1C#Cc1ccc(CNCCS(C)(=O)=O)o1, the IC50 [2] was greater than 10 µM and the IC50 [1] was 0.045 µM.

In the case of Cc1ncc(C#N)c(Nc2ccc(OCc3ccccn3)c(Cl)c2)c1/C=C/c1cccc(NC(=O)/C=C/CN(C)C)c1, the IC50 [2] is reported as greater than 10 µM and the IC50 [1] is reported as greater than 5 µM.

CCOc1cc([N+](=O)[O-])c(C(=O)Nc2ccc(OCc3ccccn3)c(Cl)c2)cc1NC(=O)c1ccc(CN2CCN(C)CC2)cc1 showed an IC50 (A549) of 3.5 µM and an IC50 (HL-60) of 5 µM.

In the case of CCOc1cc(N)c(C(=O)Nc2ccc(OCc3cccc(F)c3)c(Cl)c2)cc1NC(=O)/C=C/CN(C)C, the IC50 (A549) is reported as 5.5 µM, the IC50 [1] is reported as 1.5 µM and the IC50 (HL-60) is reported as 6 µM.

With CCOc1cc(N)c(C(=O)Nc2ccc(OCc3cccc(F)c3)c(Cl)c2)cc1NC(=O)c1ccc(CN2CCN(C)CC2)cc1 the IC50 (A549) was 6 µM, the IC50 [1] was 5 µM and the IC50 (HL-60) was 7 µM.

With Cc1ncc(C#N)c(Oc2ccc(OCc3ccccn3)c(Cl)c2)c1C#Cc1ccc(CNCCS(C)(=O)=O)o1 the IC50 [1] was greater than 5 µM.

Cc1ccc(NC(=O)c2ccc(CN3CCN(C)CC3)cc2)cc1C(=O)Nc1nccc(-c2cccc(F)c2)n1 gave an IC50 (A549) greater than 10 µM and an IC50 [1] of 6 µM.

CCOc1cc([N+](=O)[O-])c(C(=O)Nc2ccc(OCc3cccc(F)c3)c(Cl)c2)cc1NC(=O)c1ccc(CN2CCN(C)CC2)cc1 gave an IC50 (A549) of 6 µM, an IC50 [1] of 5.5 µM and an IC50 (HL-60) of 4.5 µM.

For CCOc1cc([N+](=O)[O-])c(C(=O)Nc2ccc(F)c(Cl)c2)cc1NC(=O)/C=C/CN(C)C, the IC50 (A549) was greater than 10 µM, the IC50 [1] was 6 µM and the IC50 (HL-60) was 6 µM.

Cc1ccc(NC(=O)/C=C/CN(C)C)cc1C(=O)Nc1ccc(OCc2cccc(F)c2)c(Cl)c1 gave an IC50 (A549) of 7 µM, an IC50 [1] of 0.45 µM and an IC50 (HL-60) of 5.5 µM.

For CN(C)C/C=C/C(=O)Nc1ccc(-c2cncc(C#N)c2Nc2ccc(F)c(Cl)c2)cc1, the IC50 (A549) was greater than 10 µM, the IC50 [1] was 3.5 µM and the IC50 (HL-60) was 6 µM.

CCOc1cc(N)c(C(=O)Nc2ccc(F)c(Cl)c2)cc1NC(=O)c1ccc(CN2CCN(C)CC2)cc1 was tested, and the IC50 (A549) was greater than 10 µM, the IC50 [1] was 0.8 µM and the IC50 (HL-60) was greater than 10 µM.

For Cc1ncnc(Nc2ccc(OCc3cccc(F)c3)c(Cl)c2)c1/C=C/c1ccc(CNCCS(C)(=O)=O)o1, the IC50 [2] was greater than 10 µM and the IC50 [1] was 0.46 µM.

In the case of CN1CCN(Cc2ccc(C(=O)Nc3ccc(-c4cncc(C#N)c4Nc4ccc(OCc5ccccn5)c(Cl)c4)cc3)cc2)CC1, the IC50 (A549) is reported as greater than 10 µM, the IC50 [1] is reported as 2.3 µM and the IC50 (HL-60) is reported as 6 µM.

Cc1ccc(NC(=O)/C=C/CN(C)C)cc1C(=O)Nc1nccc(-c2cccnc2)n1 showed an IC50 (A549) greater than 10 µM and an IC50 [1] of 5 µM.

For CC(=O)c1ccc(Nc2c(C#N)cncc2-c2ccc(NC(=O)/C=C/CN(C)C)cc2)cc1, the IC50 (A549) was greater than 10 µM, the IC50 [1] was greater than 5 µM and the IC50 (HL-60) was greater than 10 µM.

Cc1ncc(C#N)c(Nc2ccc(OCc3ccccn3)c(Cl)c2)c1C#Cc1ccc(CNCCS(C)(=O)=O)o1 gave an IC50 [1] of 1.5 µM.

Compound Cc1ncnc(Oc2ccc(OCc3ccccn3)c(Cl)c2)c1C#Cc1ccc(CNCCS(C)(=O)=O)o1 has an IC50 [1] greater than 5 µM.

For CCOc1cc(N)c(C(=O)Nc2ccc(OCc3ccccn3)c(Cl)c2)cc1NC(=O)c1ccc(CN2CCN(C)CC2)cc1, the IC50 (A549) was 6 µM, the IC50 [1] was 1 µM and the IC50 (HL-60) was 8 µM.

CCOc1ccc(C(=O)Nc2nccc(-c3cccnc3)n2)cc1NC(=O)/C=C/CN(C)C gave an IC50 (A549) greater than 10 µM, an IC50 [1] of 6 µM and an IC50 (HL-60) greater than 10 µM.

Cc1ncnc(Nc2ccc(OCc3cccc(F)c3)c(Cl)c2)c1/C=C/c1cccc(NC(=O)/C=C/CN(C)C)c1 showed an IC50 [2] greater than 10 µM and an IC50 [1] greater than 5 µM.

Compound CN(C)C/C=C/C(=O)Nc1ccc(-c2cncc(C#N)c2Nc2ccc(OCc3cccc(F)c3)c(Cl)c2)cc1 has an IC50 (A549) of 7 µM, an IC50 [1] of 0.66 µM and an IC50 (HL-60) greater than 10 µM.

CN1CCN(Cc2ccc(C(=O)Nc3ccc(-c4cncc(C#N)c4Nc4ccc(F)c(Cl)c4)cc3)cc2)CC1 gave an IC50 (A549) greater than 10 µM, an IC50 [1] of 3 µM and an IC50 (HL-60) of 5 µM.

Work on CCOc1ccc(C(=O)Nc2ccc(OCc3ccccn3)c(Cl)c2)cc1NC(=O)/C=C/CN(C)C yielded an IC50 (A549) greater than 10 µM, an IC50 [1] of 1.2 µM and an IC50 (HL-60) greater than 10 µM.
